Test results published in ChEMBL document CHEMBL1681713, “Lead detoxification activities and ADMET hepatotoxicities of a class of novel 5-(1-carbonyl-L-amino-acid)-2,2-dimethyl-[1,3]dithiolane-4-carboxylic acids” (Bioorg Med Chem Lett, 2011).

Assays:
Brain [1] = test: Toxicity in mouse assessed as effect on zinc level in brain per gram of organ at 0.4 mmol/kg, ip qd for 5 days; type: organism-based; conditions: in vivo, 120 h
Liver [2] = test: Detoxification activity against lead-induced toxicity in mouse assessed as reduction lead level in liver per gram of organ at 0.6 mmol/kg, ip qd for 5 days measured 24 hrs last post dose by synchrotron X-ray fluorescence analysis; type: functional
How it was run: (§1)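 Lead-loaded mice were given normal saline vehicle (negative control) or test agent at 0.2, 0.4 or 0.6 mmol/kg. Lead was measured in liver, kidney, left femur and brain and reported as mean ± SD µg Pb/g organ against the NS group.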

Liver [3] = test: Toxicity in mouse assessed as effect on iron level in liver per gram of organ at 0.4 mmol/kg, ip qd for 5 days; type: organism-based; conditions: in vivo, 120 h
Brain [4] = test: Toxicity in mouse assessed as effect on copper level in brain per gram of organ at 0.4 mmol/kg, ip qd for 5 days; type: organism-based; conditions: in vivo, 120 h
Liver [5] = test: Toxicity in mouse assessed as effect on manganese level in liver per gram of organ at 0.4 mmol/kg, ip qd for 5 days; type: organism-based; conditions: in vivo, 120 h
Brain [6] = test: Detoxification activity against lead-induced toxicity in mouse assessed as reduction lead level in brain per gram of organ at 0.6 mmol/kg, ip qd for 5 days measured 24 hrs last post dose by synchrotron X-ray fluorescence analysis; type: functional; how it was run: as §1
Kidney [7] = test: Toxicity in mouse assessed as effect on iron level in kidney per gram of organ at 0.4 mmol/kg, ip qd for 5 days; type: organism-based; conditions: in vivo, 120 h
Kidney [8] = test: Detoxification activity against lead-induced toxicity in mouse assessed as reduction lead level in kidney per gram of organ at 0.4 mmol/kg, ip qd for 5 days measured 24 hrs last post dose by synchrotron X-ray fluorescence analysis; type: functional; how it was run: as §1
Brain [9] = test: Detoxification activity against lead-induced toxicity in mouse assessed as reduction lead level in brain per gram of organ at 0.2 mmol/kg, ip qd for 5 days measured 24 hrs last post dose by synchrotron X-ray fluorescence analysis; type: functional; how it was run: as §1
Kidney [10] = test: Toxicity in mouse assessed as effect on manganese level in kidney per gram of organ at 0.4 mmol/kg, ip qd for 5 days; type: organism-based; conditions: in vivo, 120 h
Mus musculus = test: Toxicity in mouse assessed as change in bodyweight at 0.4 mmol/kg, ip qd for 5 days; type: organism-based; conditions: in vivo, 120 h
How it was run: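 Lead-loaded mice were given normal saline vehicle or test agent at 0.4 mmol/kg. Body weights were recorded and compared with the NS group to assess growth.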

Liver [11] = test: Toxicity in mouse assessed as effect on zinc level in liver per gram of organ at 0.4 mmol/kg, ip qd for 5 days; type: organism-based; conditions: in vivo, 120 h
Kidney [12] = test: Detoxification activity against lead-induced toxicity in mouse assessed as reduction lead level in kidney per gram of organ at 0.6 mmol/kg, ip qd for 5 days measured 24 hrs last post dose by synchrotron X-ray fluorescence analysis; type: functional; how it was run: as §1
Kidney [13] = test: Toxicity in mouse assessed as effect on zinc level in kidney per gram of organ at 0.4 mmol/kg, ip qd for 5 days; type: organism-based; conditions: in vivo, 120 h
Femur [14] = test: Detoxification activity against lead-induced toxicity in mouse assessed as reduction lead level in femurs per gram of organ at 0.2 mmol/kg, ip qd for 5 days measured 24 hrs last post dose by synchrotron X-ray fluorescence analysis; type: functional; how it was run: as §1
Brain [15] = test: Toxicity in mouse assessed as effect on manganese level in brain per gram of organ at 0.4 mmol/kg, ip qd for 5 days; type: organism-based; conditions: in vivo, 120 h
Kidney [16] = test: Detoxification activity against lead-induced toxicity in mouse assessed as reduction lead level in kidney per gram of organ at 0.2 mmol/kg, ip qd for 5 days measured 24 hrs last post dose by synchrotron X-ray fluorescence analysis; type: functional; how it was run: as §1
[17] = Detoxification activity against lead-induced toxicity in mouse assessed as reduction lead level in feces at 0.4 mmol/kg, ip qd for 5 days measured 24 hrs last post dose by synchrotron X-ray fluorescence analysis; type: functional
How it was run: (§2)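 Lead-loaded mice were given normal saline vehicle, DL-penicillamine or NaDMS (positive controls), or test agent, each at 0.4 mmol/kg; n = 12 per group. Lead was measured in feces and urine and reported as mean ± SD µg Pb/g excrement against the NS group.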

Femur [18] = test: Detoxification activity against lead-induced toxicity in mouse assessed as reduction lead level in femurs per gram of organ at 0.6 mmol/kg, ip qd for 5 days measured 24 hrs last post dose by synchrotron X-ray fluorescence analysis; type: functional; how it was run: as §1
Kidney [19] = test: Toxicity in mouse assessed as effect on calcium level in kidney per gram of organ at 0.4 mmol/kg, ip qd for 5 days; type: organism-based; conditions: in vivo, 120 h
[20] = Detoxification activity against lead-induced toxicity in mouse assessed as reduction lead level in urine at 0.4 mmol/kg, ip qd for 5 days measured 24 hrs last post dose by synchrotron X-ray fluorescence analysis; type: functional; how it was run: as §2
Brain [21] = test: Detoxification activity against lead-induced toxicity in mouse assessed as reduction lead level in brain per gram of organ at 0.4 mmol/kg, ip qd for 5 days measured 24 hrs last post dose by synchrotron X-ray fluorescence analysis; type: functional; how it was run: as §1
Liver [22] = test: Toxicity in mouse assessed as effect on calcium level in liver per gram of organ at 0.4 mmol/kg, ip qd for 5 days; type: organism-based; conditions: in vivo, 120 h
Kidney [23] = test: Toxicity in mouse assessed as effect on copper level in kidney per gram of organ at 0.4 mmol/kg, ip qd for 5 days; type: organism-based; conditions: in vivo, 120 h
Brain [24] = test: Toxicity in mouse assessed as effect on calcium level in brain per gram of organ at 0.4 mmol/kg, ip qd for 5 days; type: organism-based; conditions: in vivo, 120 h
Brain [25] = test: Toxicity in mouse assessed as effect on iron level in brain per gram of organ at 0.4 mmol/kg, ip qd for 5 days; type: organism-based; conditions: in vivo, 120 h
Liver [26] = test: Detoxification activity against lead-induced toxicity in mouse assessed as reduction lead level in liver per gram of organ at 0.4 mmol/kg, ip qd for 5 days measured 24 hrs last post dose by synchrotron X-ray fluorescence analysis; type: functional; how it was run: as §1
Femur [27] = test: Detoxification activity against lead-induced toxicity in mouse assessed as reduction lead level in femurs per gram of organ at 0.4 mmol/kg, ip qd for 5 days measured 24 hrs last post dose by synchrotron X-ray fluorescence analysis; type: functional; how it was run: as §1
Liver [28] = test: Detoxification activity against lead-induced toxicity in mouse assessed as reduction lead level in liver per gram of organ at 0.2 mmol/kg, ip qd for 5 days measured 24 hrs last post dose by synchrotron X-ray fluorescence analysis; type: functional; how it was run: as §1
Liver [29] = test: Toxicity in mouse assessed as effect on copper level in liver per gram of organ at 0.4 mmol/kg, ip qd for 5 days; type: organism-based; conditions: in vivo, 120 h

## CC1(C)SC(C(=O)O)C(C(=O)N[C@@H](CC(=O)O)C(=O)O)S1 (stereo not given in full)
Brain [1]
  Activity: 34.8 µg/g
Liver [2]
  Activity: 2.77 µg/g
Liver [3]
  Activity: 154.86 µg/g
Brain [4]
  Activity: 2.4 µg/g
Liver [5]
  Activity: 1.35 µg/g
Brain [6]
  Activity: 0.84 µg/g
Kidney [7]
  Activity: 93.98 µg/g
Kidney [8]
  Activity: 7.09 µg/g
Brain [9]
  Activity: 1.69 µg/g
Kidney [10]
  Activity: 1.32 µg/g
Mus musculus
  Activity: 31.1 g
Liver [11]
  Activity: 37.69 µg/g
Kidney [12]
  Activity: 5.9 µg/g
Kidney [13]
  Activity: 27.89 µg/g
Femur [14]
  Activity: 17.21 µg/g
Brain [15]
  Activity: 0.78 µg/g
Kidney [16]
  Activity: 7.68 µg/g
[17]
  Activity: 4.8 µg/g
Femur [18]
  Activity: 9.64 µg/g
Kidney [19]
  Activity: 76.47 µg/g
[20]
  Activity: 2.83 µg/g
Brain [21]
  Activity: 1.22 µg/g
Liver [22]
  Activity: 59.89 µg/g
Kidney [23]
  Activity: 3.53 µg/g
Brain [24]
  Activity: 68.28 µg/g
Brain [25]
  Activity: 56.37 µg/g
Liver [26]
  Activity: 3.82 µg/g
Femur [27]
  Activity: 11.1 µg/g
Liver [28]
  Activity: 5.81 µg/g
Liver [29]
  Activity: 3.61 µg/g
